≈ marks a conversion by molar mass, not a printed value. Each block holds one compound with its values, some of them ahead of it. Calls of active or inactive are those of the source. No cut-off for these calls is given here.
How the values were obtained:
Staphylococcus aureus [1] = test: Antimicrobial activity against Staphylococcus aureus isolated from human prosthetic joint infection site by […]; format: functional
[2] = tested on: Staphylococcus epidermidis; test: Antimicrobial activity against Staphylococcus epidermidis isolate OR1 treated in solution at 45 degC after 24 hrs; format: functional; settings: isolate OR1, 24 h
Summary of the method: (§1)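 Antimicrobials, as powder or in solution as used for MIC testing, held at 45°C for 1 and 24 h in three independent experiments. MICs were then determined by the CLSI microtiter plate method in cation-adjusted Mueller-Hinton medium, with MHB containing 50 μg/ml calcium for daptomycin. Values are median (range) […] in mg/liter.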

Staphylococcus [3] = test: Antimicrobial activity against coagulase-negative Staphylococcus isolated from human prosthetic joint infection site by […]; format: functional
Staphylococcus aureus [4] = test: Antimicrobial activity against Staphylococcus aureus isolated from human preoperative skin by […]; format: functional
Staphylococcus aureus [5] = test: Antimicrobial activity against Staphylococcus aureus ATCC 29213 by […]; format: functional
[6] = tested on: Staphylococcus epidermidis; test: Antimicrobial activity against Staphylococcus epidermidis isolate KO8 isolated from healthy human skin by […]; format: functional
Staphylococcus [7] = test: Antimicrobial activity against Staphylococcus isolates biofilms assessed as change in optical density ratio of biofilms at 1 mg/litre at ambient temperature of 45 degC after 24 hrs relative to baseline; format: functional
Summary of the method: (§2)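 Static microtiter biofilms of 34 clinical S. aureus and CoNS isolates from orthopedic implant infections or preoperative skin, plus reference strains. Inoculum was McFarland 0.5 diluted 1:100 in calcium-supplemented MHB, grown 24 h at 35°C in ambient air. Established biofilms were exposed to drug for 24 h at 35, 40 or 45°C, then formalin-fixed and stained with 1% crystal violet for 5 min, and OD read at 550 nm in quadruplicate.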

Staphylococcus [8] = test: Antimicrobial activity against Staphylococcus isolates biofilms assessed as change in optical density ratio of biofilms at 5 mg/litre at ambient temperature of 40 degC after 24 hrs relative to baseline; format: functional; summary of the method: as §2
Staphylococcus [9] = test: Antimicrobial activity against Staphylococcus isolates biofilms assessed as change in optical density ratio of biofilms at 5 mg/litre at ambient temperature of 35 degC after 24 hrs relative to baseline; format: functional; summary of the method: as §2
Staphylococcus [10] = test: Antimicrobial activity against Staphylococcus isolates biofilms assessed as change in optical density ratio of biofilms at 25 mg/litre at ambient temperature of 40 degC after 24 hrs relative to baseline; format: functional; summary of the method: as §2
[11] = tested on: Staphylococcus epidermidis; test: Antimicrobial activity against Staphylococcus epidermidis DSM3269 by […]; format: functional
Staphylococcus [12] = test: Antimicrobial activity against Staphylococcus isolates biofilms assessed as change in optical density ratio of biofilms at 1 mg/litre at ambient temperature of 40 degC after 24 hrs relative to baseline; format: functional; summary of the method: as §2
Staphylococcus aureus [13] = test: Antimicrobial activity against Staphylococcus aureus ATCC 29213 administered as powder at 45 degC after 24 hrs; format: functional; settings: ATCC 29213, 24 h; summary of the method: as §1
Staphylococcus [14] = test: Antimicrobial activity against Staphylococcus isolates biofilms assessed as decrease in bacterial load at 1 to 25 mg/litre at ambient temperature of 30 to 45 degC after 24 hrs relative to baseline; format: functional, organism-based; settings: in the assay text read “35 to 45 degC” for “30 to 45 degC”
Summary of the method: (§3)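 24-h static biofilms of the staphylococcal isolates were exposed to drug for 24 h at 35, 40 or 45°C. Biofilms were not fixed but scraped off and resuspended in MHB, then serially diluted and 0.1 ml plated on blood agar, read after 48 h at 35°C in ambient air. Done in duplicate as mean log10 CFU/ml; log reduction was taken versus untreated biofilm.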

Staphylococcus [15] = test: Antimicrobial activity against Staphylococcus isolates biofilms assessed as change in optical density ratio of biofilms at 5 mg/litre at ambient temperature of 45 degC after 24 hrs relative to baseline; format: functional; summary of the method: as §2
Staphylococcus [16] = test: Antimicrobial activity against coagulase-negative Staphylococcus isolated from human preoperative skin by […]; format: functional
Staphylococcus [17] = test: Antimicrobial activity against Staphylococcus isolates biofilms assessed as decrease in bacterial load at 100 mg/litre at ambient temperature of 35 degC after 24 hrs relative to baseline; format: functional; summary of the method: as §3
Staphylococcus [18] = test: Antimicrobial activity against Staphylococcus isolates biofilms assessed as change in optical density ratio of biofilms at 25 mg/litre at ambient temperature of 45 degC after 24 hrs relative to baseline; format: functional; summary of the method: as §2
Staphylococcus [19] = test: Antimicrobial activity against Staphylococcus isolates biofilms assessed as change in optical density ratio of biofilms at 25 mg/litre at ambient temperature of 35 degC after 24 hrs relative to baseline; format: functional; summary of the method: as §2
Staphylococcus [20] = test: Antimicrobial activity against Staphylococcus isolates biofilms assessed as change in optical density ratio of biofilms at 1 mg/litre at ambient temperature of 35 degC after 24 hrs relative to baseline; format: functional; summary of the method: as §2
Staphylococcus [21] = test: Antimicrobial activity against Staphylococcus isolates biofilms assessed as change in optical density ratio of biofilms at 500 mg/litre at ambient temperature of 40 degC after 24 hrs relative to baseline; format: functional; summary of the method: as §2
Staphylococcus [22] = test: Antimicrobial activity against Staphylococcus isolates biofilms assessed as change in optical density ratio of biofilms at 100 mg/litre at ambient temperature of 40 degC after 24 hrs relative to baseline; format: functional; summary of the method: as §2
Staphylococcus [23] = test: Antimicrobial activity against Staphylococcus isolates biofilms assessed as change in optical density ratio of biofilms at 50 mg/litre at ambient temperature of 35 degC after 24 hrs relative to baseline; format: functional; summary of the method: as §2
Staphylococcus [24] = test: Antimicrobial activity against Staphylococcus isolates biofilms assessed as change in optical density ratio of biofilms at 500 mg/litre at ambient temperature of 35 degC after 24 hrs relative to baseline; format: functional; summary of the method: as §2
Staphylococcus [25] = test: Antimicrobial activity against Staphylococcus isolates biofilms assessed as change in optical density ratio of biofilms at 100 mg/litre at ambient temperature of 35 degC after 24 hrs relative to baseline; format: functional; summary of the method: as §2
Staphylococcus [26] = test: Antimicrobial activity against Staphylococcus isolates biofilms assessed as change in optical density ratio of biofilms at 100 mg/litre at ambient temperature of 45 degC after 24 hrs relative to baseline; format: functional; summary of the method: as §2
Staphylococcus [27] = test: Antimicrobial activity against Staphylococcus isolates biofilms assessed as change in optical density ratio of biofilms at 50 mg/litre at ambient temperature of 45 degC after 24 hrs relative to baseline; format: functional; summary of the method: as §2
Staphylococcus [28] = test: Antimicrobial activity against Staphylococcus isolates biofilms assessed as change in optical density ratio of biofilms at 500 mg/litre at ambient temperature of 45 degC after 24 hrs relative to baseline; format: functional; summary of the method: as §2
Staphylococcus [29] = test: Antimicrobial activity against Staphylococcus isolates biofilms assessed as change in optical density ratio of biofilms at 50 mg/litre at ambient temperature of 40 degC after 24 hrs relative to baseline; format: functional; summary of the method: as §2
Staphylococcus [30] = test: Antimicrobial activity against Staphylococcus isolates biofilms assessed as decrease in bacterial load at 500 mg/litre at ambient temperature of 45 degC after 24 hrs relative to baseline; format: functional; summary of the method: as §3
Staphylococcus [31] = test: Antimicrobial activity against Staphylococcus isolates biofilms assessed as decrease in bacterial load at 500 mg/litre at ambient temperature of 40 degC after 24 hrs relative to baseline; format: functional; summary of the method: as §3

- MIC (Staphylococcus aureus [1]): 0.125 mg/L (≈ 0.213 µM)
- MIC [2]: 2 mg/L (≈ 3.41 µM)
- MIC (Staphylococcus [3]): 0.06 mg/L (≈ 0.102 µM)
- MIC (Staphylococcus aureus [4]): 0.06 mg/L (≈ 0.102 µM)
- MIC (Staphylococcus aureus [5]): 0.06 mg/L (≈ 0.102 µM)
- MIC [11]: 0.5 mg/L (≈ 0.854 µM)
- MIC (Staphylococcus aureus [13]): 1 mg/L (≈ 1.71 µM)
- MIC (Staphylococcus [16]): 0.03 mg/L (≈ 0.0512 µM)
Structure (SMILES): CN(C)c1cc(NC(=O)CNC(C)(C)C)c(O)c2c1C[C@H]1C[C@H]3[C@H](N(C)C)C(O)=C(C(N)=O)C(=O)[C@@]3(O)C(O)=C1C2=O [TIGECYCLINE]
- MIC [6]: 0.125 mg/L (≈ 0.213 µM)
- Ratio (Staphylococcus [7]): 0.93
- Ratio (Staphylococcus [8]): 1.1
- Ratio (Staphylococcus [9]): 0.99
- Ratio (Staphylococcus [10]): 0.83
- Ratio (Staphylococcus [12]): 1.31
- Activity (Staphylococcus [14]): inactive
- Ratio (Staphylococcus [15]): 0.86
- Activity (Staphylococcus [17]): inactive
- Ratio (Staphylococcus [18]): 1.32
- Ratio (Staphylococcus [19]): 1.12
- Ratio (Staphylococcus [20]): 0.98

- MIC (Staphylococcus aureus [1]): 1 mg/L (≈ 2.16 µM)
- MIC [2]: 2 mg/L (≈ 4.32 µM)
- MIC (Staphylococcus [3]): 1 mg/L (≈ 2.16 µM)
- MIC (Staphylococcus aureus [4]): 0.25 mg/L (≈ 0.541 µM)
- MIC (Staphylococcus aureus [5]): 0.5 mg/L (≈ 1.08 µM)
- MIC [11]: 0.5 mg/L (≈ 1.08 µM)
- MIC (Staphylococcus aureus [13]): 0.25 mg/L (≈ 0.541 µM)
- MIC (Staphylococcus [16]): 0.25 mg/L (≈ 0.541 µM)
Structure (SMILES): Cn1nnnc1SCC1=C(C(=O)O)N2C(=O)[C@@H](NC(=O)[C@H](O)c3ccccc3)[C@H]2SC1 [CEFAMANDOLE]
- Ratio (Staphylococcus [21]): 0.62
- Ratio (Staphylococcus [22]): 1.06
- Ratio (Staphylococcus [23]): 1.29
- Ratio (Staphylococcus [24]): 1.27
- MIC [6]: 0.25 mg/L (≈ 0.541 µM)
- Ratio (Staphylococcus [25]): 1.12
- Ratio (Staphylococcus [26]): 0.63
- Ratio (Staphylococcus [27]): 0.86
- Ratio (Staphylococcus [28]): 0.65
- Ratio (Staphylococcus [29]): 1.07
- fold change (FC) (Staphylococcus [30]): 2
- Activity (Staphylococcus [17]): inactive
- fold change (FC) (Staphylococcus [31]): 2

From ChEMBL document CHEMBL1671740, “Increased temperature enhances the antimicrobial effects of daptomycin, vancomycin, tigecycline, fosfomycin, and cefamandole on staphylococcal biofilms” (2010)
